# Only some compounds are listed: those with a hit (about 1.3% of all), similar ones and a draw of the others.
# Diaphorase inh – diaphorase inhibition or chemical oxidation counter-screen. 190,000 tested, 0.69% active. diaphorase resazurin-to-resorufin fluorescence, NADH, 16 min; bacterial (C. kluyveri) enzyme, not human. inhibition, % at 20 µM;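 active means primary screen inhibition at 20 µM above a set limit, cut at about 50% in these data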
#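 Benchmarks: positive control wells lacking NADH, neutral wells with DMSO only. System: bacterial diaphorase enzyme (C. kluyveri). Input: 0.14 U/mL diaphorase, enzyme working solution. Detection: resorufin fluorescence, excitation 544 nm, emission 590 nm. Times: 16-min room-temperature incubation before reading.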
# PfG6PD inh – PfG6PD (Plasmodium falciparum) enzyme inhibition | inhibition, % at 20 µM | PfGluPho enzyme, NADPH resazurin-diaphorase fluorescence | 350,000 tested, 0.78% active;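 active means inhibition reaching at least a set limit at 20 µM in the primary screen, cut at about 59% in these data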
# HKDC1 inh – HKDC1 (human) hexokinase inhibition; recombinant HKDC1, G6PDH/diaphorase resazurin coupled fluorescence; inhibition, % at 20 µM; 340,000 tested, 0.16% active; AID 493160;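 active means inhibition above about 35% when tested at 20 µM, limit read from the data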
# Target sequence (Q2TB90 whole entry, looked up): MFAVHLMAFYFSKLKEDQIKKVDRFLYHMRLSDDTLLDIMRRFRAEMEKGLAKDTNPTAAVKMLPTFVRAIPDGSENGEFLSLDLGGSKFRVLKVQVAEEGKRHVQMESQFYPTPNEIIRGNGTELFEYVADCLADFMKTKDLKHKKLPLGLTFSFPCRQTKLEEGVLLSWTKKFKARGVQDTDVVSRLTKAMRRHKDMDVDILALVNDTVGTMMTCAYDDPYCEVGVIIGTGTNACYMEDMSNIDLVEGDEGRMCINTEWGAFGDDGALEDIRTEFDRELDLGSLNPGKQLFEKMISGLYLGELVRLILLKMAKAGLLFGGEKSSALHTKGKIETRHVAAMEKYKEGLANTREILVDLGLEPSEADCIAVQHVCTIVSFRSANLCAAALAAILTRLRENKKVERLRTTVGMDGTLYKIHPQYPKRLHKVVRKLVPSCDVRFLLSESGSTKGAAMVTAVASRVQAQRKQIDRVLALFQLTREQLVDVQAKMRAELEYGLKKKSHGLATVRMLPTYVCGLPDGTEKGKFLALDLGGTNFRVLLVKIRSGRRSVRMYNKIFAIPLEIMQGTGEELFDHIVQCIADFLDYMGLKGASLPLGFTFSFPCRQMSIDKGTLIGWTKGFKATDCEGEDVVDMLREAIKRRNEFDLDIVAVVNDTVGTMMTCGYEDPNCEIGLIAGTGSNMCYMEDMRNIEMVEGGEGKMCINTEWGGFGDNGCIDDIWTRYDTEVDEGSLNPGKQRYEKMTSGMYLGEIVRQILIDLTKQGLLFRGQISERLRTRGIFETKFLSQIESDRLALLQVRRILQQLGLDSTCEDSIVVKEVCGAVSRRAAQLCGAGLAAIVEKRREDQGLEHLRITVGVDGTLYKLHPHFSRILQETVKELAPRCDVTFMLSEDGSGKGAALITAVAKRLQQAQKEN
#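 Test system: HK5 enzyme. Quantity: 5 µg/mL HK5 final. Reagent: glucose and ATP substrates. Schedule: 90 min reaction incubation at room temperature, dark. Technique: resazurin-to-resorufin fluorescence via G6PDH and diaphorase coupling, 525/613 nm. Control set: DMSO wells with and without enzyme mix.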
# G6PDH CS – L. mesenteroides G6PDH inhibition counter-screen | Purified L. mesenteroides G6PDH, diaphorase/resazurin coupled fluorescence, 45 min | inhibition, % at 5 µM | 200,000 tested, 0.12% active; in the data active means inhibition above about 50%
# Numbers stand for hits; - = inactive; . = no result shown.
SMILES,Diaphorase inh,PfG6PD inh,HKDC1 inh,G6PDH CS
Fc1ccc(-c2csc(Nc3ccccn3)n2)cc1,.,-,-,.
Nc1ccccc1C(=O)NC(=O)Nc1ccc(Oc2ncc(Br)cn2)c(Cl)c1,.,-,-,.
COc1cc(C(=O)Nc2scc(-c3ccc(Br)cc3)c2C(=O)O)cc(OC)c1OC,.,59,-,.
CC(Nc1cc(N2CCNCC2)ccc1[N+](=O)[O-])c1ccccc1 (configuration not stated),-,-,-,-
Nc1ccc2c(c1)OC1(CCCC1)O2,52.0,-,-,-
N#Cc1c(N2CCCC(O)C2)nc(N)c2c(N)nc3c(c12)CC(=O)N3C12CC3CC(CC(C3)C1)C2 (configuration not stated),55.4,-,-,-
Fc1ccc(-c2nn3c(C4COc5ccccc5O4)nnc3s2)cc1 (configuration not stated),-,-,-,-
CCN(C(=O)c1cc2cc3ccc(C)cc3nc2o1)c1ccc(OC)cc1,60.2,-,-,-
CC1CCN(C(=O)CSc2nnc(-c3ccccc3F)o2)CC1,.,-,-,.
Cc1cc(C)n(-c2nnc(N3CCN(c4ccc(F)cc4)CC3)nn2)n1,53,-,-,-
COc1cc(/C=C2\SC(c3ccc(C)cc3)=NC2=O)cc(OC)c1OC,-,-,-,-
CC1=[N+](C)c2c(ccc3cccnc23)C1(C)C,65.4,-,-,-
CCOc1cc2c(C#N)c(N3CCOCC3)nc(N)c2c(N)n1,64.1,-,-,-
COc1cnn(-c2ccc(Br)cc2)c(=O)c1SCc1ccccc1,-,-,-,-
COc1ccc(CN2CCC[C@]3(N[C@H](c4ccccc4)[C@@H]4C(=O)N(C)C(=O)[C@@H]43)C2=O)cc1,.,-,.,.
CC(=O)c1ccc(NC(=O)/C(=C\c2ccc(F)cc2)NC(=O)c2ccco2)cc1,.,-,-,.
O=C1NC(=O)/C(=C\c2ccc(O)cc2O)S1,81.7,-,-,-
O=C(O)c1cccc(NC(=S)N/N=C/c2ccccc2OCc2ccc(Br)cc2)c1,50.8,-,-,-
O=C(O)c1ccc(Nc2nc(-c3cc4ccccc4oc3=O)cs2)cc1O,88.1,-,-,-
Cc1cc(OCC(=O)OCC(=O)N2CC(C)CC(C)C2)ccc1Cl (configuration not stated),.,-,-,.
COC(=O)c1cc(O)c(O)c(O)c1,50,-,-,-
CCCCn1c(Cc2ccccc2)nnc1SCC(=O)Nc1cc(C)on1,59.1,-,-,-
COCCCNC(=O)CC1C[C@H](C(=O)N2CCOCC2)[C@@]2(C)c3[nH]c4ccc(OC)cc4c3CCN2C1=O (some centres not stated),.,-,-,.
CC(NC(=O)C1C(=O)N(CCO)C2(C)CC1c1ccccc1O2)c1ccccc1 (configuration not stated),-,-,-,-
O=C(O)CCCN1C(=O)/C(=C\C(Cl)=C\c2ccccc2)SC1=S,.,-,43.6,.
SMILES,Diaphorase inh,PfG6PD inh,HKDC1 inh,G6PDH CS
O=C(CCl)Nc1ccccc1Sc1ccc(Cl)cc1,-,87,-,-
O=C(CN(Cc1ccc(Cl)cc1)C(=O)c1csnn1)NCc1ccccc1,.,-,-,.
COc1cccc(NC(=O)COC(=O)c2ccccc2C(=O)N(C)c2ccccc2)c1,.,-,-,.
CC(=O)C1=C(c2ccc(Br)cc2)C(=O)c2ccccc2C1=O,61.9,106.0,82.7,-
O=C1C(Nc2cccc(O)c2)=C(N2CCCCC2)C(=O)c2ccccc21,-,-,-,58.6
O=C(NNC(=O)c1cc2ccccc2[nH]1)OCc1ccccc1,.,-,-,.
CCOC(=O)C1CCN(C(=O)c2c(C)oc3c2C(=O)c2ccccc2C3=O)CC1,-,-,-,60
C[C@@H]1C=C(C(=O)N2CCN(C)CC2)O[C@H](OCc2ccc(CO)cc2)C1,68,-,-,-
Oc1ccc(/C=N/Nc2cc(N3CCCC3)nc(N3CCCC3)n2)cc1O,61.9,-,-,-
CCC1(C)Cc2sc3c(=O)[nH]c(=S)[nH]c3c2CO1 (configuration not stated),84.5,-,-,-
COC(=O)[C@@H](NCc1ccc(OC)c(B(O)O)c1)C(C)C,.,-,-,.
CS(=O)(=O)N(CC(=O)NCc1cccnc1)Cc1ccc(Cl)cc1,-,-,-,-
Cc1ccc(S(=O)(=O)CCN2CCC(n3cccc3)CC2)cc1,.,-,-,.
CC(=O)N1c2ccc3ccccc3c2C2C=CCC2C1c1ccc(Br)cc1 (configuration not stated),-,.,.,-
O=[N+]([O-])c1cccc(S(=O)(=O)Nc2ccc3cn[nH]c3c2)c1,.,-,-,.
CCN(CC)C(=O)CSc1nc2c(sc(=S)n2-c2ccccc2)c(=O)n1-c1ccc(OC)c(OC)c1,.,-,-,.
CC(=O)n1cc([C@@H]2C=C(C(=O)Nc3ccccc3)O[C@H](OCc3ccc(CO)cc3)C2)c2ccccc21,51,-,-,-

# Bioassay records as filed in PubChem BioAssay.
